Measurements as given in ChEMBL document CHEMBL4513216, “Probing the Open Global Health Chemical Diversity Library for Multistage-Active Starting Points for Next-Generation Antimalarials” (ACS Infect Dis, 2020).

Assay: Toxicity liver stage against HepG2, at 10uM
Type: cell-based
Parameters: test concentration 10 uM, cell line HepG2-A16-CD81EGFP
Settings: human, HepG2-A16-CD81EGFP cells; read-out: INHIBITION
How it was run: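 Uninfected HepG2-A16-CD81EGFP cells, 3 × 10^3 per well, 1536-well, plated on prespotted compound at 10 μM final, parasite-free screening media added to match infected plates; puromycin 10 μM positive, DMSO 0.5% negative; run in parallel with 48 h PbLuc assay at 37 °C, 5% CO2; viability by CellTiter-Glo luminescence, normalized to controls.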

Structure (SMILES) | cytotoxicity at 10 µM [%]
FC(F)(F)c1ccccc1CN1CCOC[C@H](Oc2cccnc2)C1 | 4.3
O=C(NC[C@H]1OC[C@@H](NC2CCCCC2)[C@@H]1O)c1cccs1 | -2.36
COc1cccc(CN2CCCCCC2c2cccc(F)c2)c1O (stereo unspecified) | 5.02
CCCNC(=O)CCC(=O)n1nc(C)c2ccccc21 | 1.23
COc1ccc2c(c1)C(=O)CC1(CCN(Cc3ccc(F)cc3)CC1)O2 | 16.6
CCOC(=O)C1CCN(C(=O)c2cnn(-c3ccccc3F)c2N)CC1 | 4.47
O=C(CC1CCCC1)NCCS(=O)(=O)N1CCN(c2ccccn2)CC1 | 0.766
Cc1ccc(S(=O)(=O)N2CCC(S(=O)(=O)c3nncn3C)CC2)cc1C | -6.9
CN(C)c1ccc2c(c1)CN(C(=O)c1ccnnc1)C2c1cnco1 (stereo unspecified) | 0.841
COC[C@H]1CCC[C@]12CN(S(=O)(=O)c1cccs1)CCO2 | -1.34
Cn1cc(C2CC(=O)NC23CCN(Cc2nccs2)CC3)cn1 (stereo unspecified) | 1.06
CNC(=O)[C@H]1C[C@@H]2CN(C(=O)c3occc3C)C[C@@H]2N1S(C)(=O)=O | -2.95
O=C(c1ccoc1)N1CCC2(C1)CN(c1ncc(F)cn1)C2 | -0.472
Cc1ccc(CN2CC[C@H]3OCC[C@@H](C(=O)NCC4CC4)[C@@H]3C2)o1 | 0.951
CCN1C[C@H]2CCN(C(=O)NC)CC[C@H]2S1(=O)=O | 4
Clc1ccc2nncc(N3CCCCC3)c2c1 | -4.34
Cc1nn(C)c2c(N3CCC(C)CC3)nc(C3CC3)nc12 | 7.59
Cn1nc(C(=O)N2CCOCC2)cc1C(=O)Nc1ncc(Cl)cc1Cl | 12.5
CS(=O)(=O)N1CCN(C(=O)c2cncs2)CC(C(N)=O)C1 (stereo unspecified) | 2.9
CN(C(=O)c1ccc(C#N)cc1)c1nnc(C2CCOC2)s1 (stereo unspecified) | 0.36
CCN(CC)C(=O)CN1CCCC1c1nc(C)c2c(n1)N(C)C(=O)CC2 (stereo unspecified) | 3.1
O=C(NCCNC1CCCC1)c1cccs1 | -0.579
Fc1ccccc1-c1nccnc1C1CCCNC1 (stereo unspecified) | -25.7

Structure (SMILES) | cytotoxicity at 10 µM [%]
COCCN1CCCC(Cc2ccc(N3CCOCC3)nn2)C1 (stereo unspecified) | -17.9
Cc1ccc(-c2cc(N)c(=O)n(C(C)C(=O)NCC3CCCCC3)n2)s1 (stereo unspecified) | -13.9
Cc1noc(C)c1-c1cncc(C2CCCN2Cc2cc[nH]n2)n1 (stereo unspecified) | 13
Cc1ccccc1-c1cncc(C2CCN(CC(=O)N(C)C)CC2)n1 | -12.5
Cn1ccc(C(=O)N2CCCC(Cc3cccc4cccnc34)C2)n1 (stereo unspecified) | -8.44
CS(=O)(=O)c1ccc(NC(=O)NCc2ccc(F)cc2)cn1 | 15.4
Cc1ccc2oc(N3CCN(CC(=O)NC(C)C)CC3)nc2c1 | -10.9
CCOc1ccc(NC(=O)c2oc(CC)cc2C)cc1CO | 2.05
Cc1cccc(-c2ccc(C(=O)N3CCN(C(C)C)CC3)c(=O)[nH]2)c1 | -3.27
CN1CCC(Nc2ccc(F)cc2OCC(F)(F)F)C1=O (stereo unspecified) | -0.898
COCCS(=O)(=O)N(Cc1ccsc1)c1ccccc1 | -4.76
Cn1cnc(S(=O)(=O)N2CCCCc3ccccc32)c1 | -4.62
CCCS(=O)(=O)NCc1ncc(C)c(OC)c1C | -12.9
CN(C)c1ncccc1N(C)C(=O)Cn1cc(-c2ccccc2)nn1 | -2.2
O=C(Cc1cccs1)NCC(=O)Nc1cn[nH]c1 | 5.68
NC(=O)CC1CCN(C(=O)NCc2cccc(-n3cccn3)c2)CC1 | -2.45
CC(c1ncc(C(C)(C)C)o1)N1CCN(Cc2ccc(Cl)s2)CC1 (stereo unspecified) | -1.21
Cn1cc(C(=O)N2CCCN(c3cccnn3)CC2)c2ccccc21 | 4
CNC(=O)Cn1cc(Nc2cccc(F)c2C#N)cn1 | 6.64
CC(Cn1cccn1)C(=O)N1CCCN(Cc2cscn2)CC1 (stereo unspecified) | -13.2
O=C(c1ccoc1)N(Cc1ccccn1)C1CC1 | -15
O=C(NCCNC(=O)C1Cc2cc(F)ccc2O1)C1CCCCC1 (stereo unspecified) | 4.07
CC(C)N(C)CCNC(=O)N1CCN(Cc2ccon2)CC1 | -1.58

Structure (SMILES) | cytotoxicity at 10 µM [%]
CCc1cnc(CN(C)C2CCN(CC3CCC3)C2)o1 (stereo unspecified) | -5.99
OCC1CCCN1c1cc(NCCc2nccs2)ncn1 (stereo unspecified) | 4.58
Cc1cc(NC(=O)CN2CCCC2c2noc(C3CC3)n2)on1 (stereo unspecified) | 3.46
CSCC(C)N(C)C(=O)c1nn(-c2ccc(F)cc2C)cc1O (stereo unspecified) | 0.618
CN1CCC(N(C)C(=O)CSc2ccc(F)c(F)c2)C1=O (stereo unspecified) | -5.89
Cc1cnn(C2CCCN(C(=O)c3c(C)oc(C)c3C)C2)c1 (stereo unspecified) | 2.56
Cc1n[nH]c(C(=O)N2CCCC(C)CC2)c1Br (stereo unspecified) | -1.74
Cn1ccc(CNC(=O)N2CCC(C3(C)OCCO3)CC2)c1 | 3.15
Cc1cc(NCc2cccc(C#N)c2)ccc1C(N)=O | 10.1
COCCc1noc(CNC(C)(CO)C2CCCCC2)n1 (stereo unspecified) | 7.88
NC(=O)C1CCCN1Cc1ccccc1NC(=O)Cc1cccc(F)c1 (stereo unspecified) | 7.31
CCOCc1nnc(NCc2cccnc2)o1 | 10.9
CN(CC(F)(F)F)C(=O)Cn1cc(NC(=O)C(C)(C)C)cn1 | 3.04
CC(O)CN1CCN(C(=O)c2cnn(-c3ccccc3F)c2)CC1 (stereo unspecified) | -6.81
CC(C)(C)C(=O)NCCC(=O)NC(C)(C)c1ccc2c(c1)OCCO2 | -1.22
CCOCC(=O)N1C[C@H]2CCC[C@@]2(COC)C1 | 0.419
CC(=O)N(C)Cc1ncn2c1CN(C(=O)C1CCCO1)CCC2 (stereo unspecified) | -101
Cn1cccc1C(=O)NCc1cn2c(n1)CN(c1ncccn1)CC2 | -109
COCCN1CC(=O)c2sc(NCc3ccccc3)nc2C1 | -6.77
O=C(c1onc2ccccc12)N1CCC2(CCCNC2)C1 (stereo unspecified) | -1.05
Cc1nc(N2CCCC2C(=O)NCc2ccsc2)nc2ccccc12 (stereo unspecified) | 6.03
CC(C)Oc1ccc(CN2CCC(Cc3nnc(CO)n3C)CC2)cc1 | 1.24
COc1ccccc1CN1C(=O)O[C@@H]2CN(CC3CC3)C[C@@H]21 | 1.35

Structure (SMILES) | cytotoxicity at 10 µM [%]
CNc1ncc(CN(C)C(=O)CCc2[nH]nc3c2CCCC3)cn1 | 3.8
CCOc1ccccc1C(C(=O)O)N(C)Cc1nnc(C)o1 (stereo unspecified) | -9.77
Cc1ccc2nc(CN3CCN(C4CCCC4)C(=O)C3)cc(O)c2c1 | -0.803
CC1(C)CNC(=O)c2nc(C3CCCN(S(C)(=O)=O)C3)[nH]c2C1 (stereo unspecified) | 0.611
O=C1CCC2(CCOC2)CN1CCCOc1cccnc1 (stereo unspecified) | -16.1
O=C(c1ccc2ncsc2c1)N1CCC(C(=O)O)(n2cccn2)CC1 | 6.01
O=c1cc(N2CCOCC2)cnn1CCc1ccc(F)cc1 | 8.01
N#Cc1cccc(NC2CC(=O)N(Cc3cccc(F)c3)C2)n1 (stereo unspecified) | -94.2
CCc1ncc(CNCc2cccnc2N(C)C)cn1 | -2.62
Cc1ccc(Cl)c(C(C(=O)O)N(C)Cc2cnn(C)c2)c1 (stereo unspecified) | -11
O=C(c1cnc2ccccn12)N1CCCC(c2ccn[nH]2)C1 (stereo unspecified) | -5.28
COCCN1CCC(CN(C)c2ncnc3c2c(C)nn3C)C1 (stereo unspecified) | -5.16
COc1cccc2c1OCC(C(=O)N1CCN(S(=O)(=O)N(C)C)CC1)C2 (stereo unspecified) | 3.47
Cc1nc2c(c(NCCNC(=O)C(C)C)n1)Cc1ccccc1OC2 | 4.74
Cc1cnn(C2(C(=O)O)CCN(Cc3oc4ccccc4c3C)CC2)c1 | -5.87
Cc1oc(C(=O)O)cc1S(=O)(=O)Nc1cc(Br)ccc1F | -3.46
Cc1noc(NC(=O)c2ccc(C#N)cc2)n1 | -5.32
CNc1nc(CNC(=O)Nc2cccc(CN(C)C)c2)cs1 | -8.04
CCOc1ccc(Cl)c(C(=O)NCCC(=O)Nc2ccncc2)n1 | -13.9
Cc1nc(CCNCc2c(C)nn(C)c2N2CCOCC2)cs1 | -11.5
Cc1cnn(C2CN(Cc3nc(-c4ccco4)no3)C2)c1 | -14.6
Cc1n[nH]c(C)c1C1COCCN1C(=O)c1ccccc1 (stereo unspecified) | -3.94
O=C(COc1ccc(C(F)(F)F)cc1)NS(=O)(=O)c1cccnc1 | -7.44

Structure (SMILES) | cytotoxicity at 10 µM [%]
Cn1cc(-c2nc(CN3CCN(CCO)CC3)cs2)cn1 | -2.66
Cc1cnn(CC2CCCCN2CCn2cncn2)c1 (stereo unspecified) | 6.26
Cn1ccc(C(=O)NCc2ccc(N3CCCC3)nc2)cc1=O | 0.12
Fc1cccc(-c2nc(CN3CCOC(Cn4cccn4)C3)co2)c1 (stereo unspecified) | -5.6
c1ccc(-n2ncc(CN3CCCC3Cn3cccn3)n2)cc1 (stereo unspecified) | -2.73
COc1ccc(C(=O)N(C)Cc2nnc3ccccn23)c(OC)c1 | -3.03
CNC(=O)c1ccc(CN2CCC(N(C)Cc3noc(C)n3)C2)cc1 (stereo unspecified) | 5.56
CNCc1ccc(OCc2ccc3c(c2)OCCO3)cc1 | 1.61
Cn1nc(C2CCCN(Cc3cccs3)C2)c2nccnc21 (stereo unspecified) | 4.2
CC(C)CNC(=O)[C@H]1CCS(=O)(=O)[C@@H]2CN(Cc3ccc(F)cc3)C[C@H]12 | 1.26
COc1ncnc2c1CCN(Cc1cccs1)CC2 | 8.55
Cc1csc(CN2CC[C@H]3C[C@H](c4nc(C)no4)O[C@@H]3C2)n1 | -3.35
O=C([C@H]1COC[C@H]2CN(c3ncc(F)cn3)C[C@H]21)N1CCOCC1 | -5.58
CCc1ncnc2c1CCN(C(=O)c1ccccn1)CC2 | 2.43
Cc1ccc(NC(=O)c2nc3c(s2)CCCN3C(=O)C2CC2)cn1 | 10.5
O=C(NC1CC1)N1CCOCC2(CCN(Cc3cccs3)C2)C1 (stereo unspecified) | -2.6
CS(=O)(=O)N1CCC2(CC1)NCCn1c(-c3ccccc3)cnc12 | 3.61
CN(C)C(=O)[C@H]1C[C@@H]2CCN(C3CCOCC3)C[C@@H]2O1 | -3.01
CC(=O)N1CC(=O)N(c2ccccc2)CC12CCN(Cc1nccs1)C2 (stereo unspecified) | -2.23
